In PubChem BioAssay:
Active and inactive are the calls of the source.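 Rule for the calls, unless noted: active = viability at or under a set limit in both replicates, limit being median viability minus 3 SD (cut at about 48% in these data, passing the limit was not always enough); inconclusive = at or under the limit in just one replicate; inactive = at or above the limit in both replicates.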

test: HUVEC growth inhibition – cell-based, human, primary screen (AID 575;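 active = viability at or below 30% in both replicate assays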;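 note: 100% = median of untreated cell wells with 0.1% DMSO on each plate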); conditions: HUVEC proliferation, CellTiter-Glo luminescence, 72 h; at 10 µM; active compounds read low
Procedure, shortened: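 Test system: primary human umbilical vein endothelial cells. Quantity: 1250 cells/well. Compound: single 10 µM dose, 0.1% DMSO, from 5x medium stock. Timing: 72 h treatment at 37 °C. Detection: ATP-based CellTiter-Glo luminescent read. Benchmarks: vehicle and MePR control wells. Format: 384-well plates coated with collagen.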

Structure (SMILES)	viability
O=C(CCN1CCOCC1)Nc1ccc2c(c1)CCC2	79.7% (inactive)
COc1ccccc1-c1nc(C(F)(F)F)c(OC)o1	104% (inactive)
Nc1c(C(=O)NCCN2CCOCC2)c2nc3ccccc3nc2n1-c1ccc2c(c1)OCO2	51.9% (inactive)
COc1cccc(C(=O)Nc2ccc(NC(=O)C(C)(C)C)cn2)c1	96% (inactive)
CCOC(=O)N1CCN(C(=O)Nc2ccc3oc(C)nc3c2)CC1	98.2% (inactive)
CCOC(=O)c1nn(-c2sc(C(=O)OC)c(C)c2C(=O)OC)cc1O	105% (inactive)
CCOC(=O)C1=C(C)N(C)C(C)=C(C(=O)OCC)C1c1cccnc1	97.5% (inactive)
O=C(Nc1ccc2c(c1)OCO2)OCc1ccccc1	78.9% (inactive)
Cn1c(=O)[nH]c(=O)c2c1nc(NCCCn1ccnc1)n2Cc1cccc(Br)c1	90.3% (inactive)
Cn1c(=O)[nH]c(=O)c2c1nc(N1CCNCC1)n2Cc1cccc2ccccc12	85.5% (inactive)
COc1ccccc1N(CN1CCCC1=O)C(=O)c1c(F)cccc1Cl	95% (inactive)
CCOC(=O)C1CCCN(C(=O)c2cccs2)C1 (stereo not given)	96.7% (inactive)
CCCCn1c(SCc2cccnc2)nc2c1c(=O)n(C)c(=O)n2C	121% (inactive)
O=C(CCCNS(=O)(=O)c1ccccc1)NCc1ccco1	94.5% (inactive)
Cc1ccc(-c2[nH]nc3c2C(c2ccoc2)C(C#N)=C(N)O3)cc1C (stereo not given)	90.2% (inactive)
CSc1nsc(SCC(=O)N2CCc3ccccc32)n1	98.6% (inactive)
Cc1ccc(NC(=O)CC2Nc3ccccc3NC2=O)cc1Cl (stereo not given)	10.1% (active)
COC(=O)c1c(C(=O)OC)n(CCCN)c2ccc(C)cc12	89.1% (inactive)
OCCn1c(CSc2nnc(-c3ccco3)n2-c2ccccc2)nc2ccc(Cl)cc21	68.7% (inactive)
Cc1c(O)c(CN2CCCC(C)C2)cc2c3c(c(=O)oc12)CCC3 (stereo not given)	93.3% (inactive)

Structure (SMILES)	viability
Clc1ccccc1-c1nnc2sc(-c3ccccn3)nn12	93.8% (inactive)
CCCn1c(=N)n(CCOc2ccc(OC)cc2)c2ccccc21	91.4% (inactive)
COC(=O)c1c(N)sc(C(=O)N2CCOCC2)c1C	95.2% (inactive)
CC(C(N)=O)N1C(=O)C2C3C=CC(C3)C2C1=O (stereo not given)	85.1% (inactive)
Cn1c(-c2ccc(F)cc2)cnc1NCc1ccccc1	108% (inactive)
O=C(CCCn1c(=O)c2sccc2n(CC(=O)NCc2ccco2)c1=O)NCc1ccco1	90.4% (inactive)
O=C(Cc1cccs1)NCc1ccc(F)cc1	98% (inactive)
CCCOc1ccc(C2C(C(=O)c3ccc(C)o3)=C(O)C(=O)N2Cc2cccnc2)cc1 (stereo not given)	110% (inactive)
CCOC(=O)c1c(C)oc2ccc(O)c(CN(C)C)c12	77.4% (inactive)
O=c1ccn(Cc2ccccc2Cl)cc1	99.9% (inactive)
CC12C(=O)N(CCC(=O)O)C(=O)C1C1C=CC2C1 (stereo not given)	107% (inactive)
O=S(=O)(NCCc1ccncc1)c1cc(Br)ccc1F	97.5% (inactive)
COc1ccc2c(c1)C(=O)N(c1ccccc1OC)C(=O)C2	74.9% (inactive)
CCn1nnc(NC(=O)c2ccccc2Br)n1	103% (inactive)
CN1CCCC(OC(=O)c2ccc3c(c2)OCCO3)C1 (stereo not given)	103% (inactive)
CC(C)c1nnc(NC(=O)CCC(=O)NCc2ccc3c(c2)OCO3)s1	103% (inactive)
O=C(O)c1ccc(-n2nc(C(F)(F)F)c3c2-c2ccoc2CC3)cc1	70.8% (inactive)
Nc1cc(C(=O)O)ccc1Nc1ccccc1	86.8% (inactive)
CCOc1ccc(OCc2cccc(C(=O)N3CCCC3)c2)cc1	110% (inactive)
O=C(O)CCc1ccc(-c2cccs2)n1NC(=O)c1ccco1	105% (inactive)

test: H69AR cell proliferation blockers – human, duplicate replicates, primary screen (AID 580); conditions: H69AR lung tumor cells viability, ATP luminescence, 72 h; at 10 µM; active compounds read low;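 note: 100% = mean luminescence of untreated wells and 0% = no signal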

Structure (SMILES)	viability
O=C(CCN1CCOCC1)Nc1ccc2c(c1)CCC2	93.7% (inactive)
COc1ccccc1-c1nc(C(F)(F)F)c(OC)o1	91.9% (inactive)
Nc1c(C(=O)NCCN2CCOCC2)c2nc3ccccc3nc2n1-c1ccc2c(c1)OCO2	18.1% (active)
COc1cccc(C(=O)Nc2ccc(NC(=O)C(C)(C)C)cn2)c1	76.2% (inactive)
CCOC(=O)N1CCN(C(=O)Nc2ccc3oc(C)nc3c2)CC1	93.2% (inactive)
CCOC(=O)c1nn(-c2sc(C(=O)OC)c(C)c2C(=O)OC)cc1O	85.1% (inactive)
CCOC(=O)C1=C(C)N(C)C(C)=C(C(=O)OCC)C1c1cccnc1	92.4% (inactive)
O=C(Nc1ccc2c(c1)OCO2)OCc1ccccc1	106% (inactive)
Cn1c(=O)[nH]c(=O)c2c1nc(NCCCn1ccnc1)n2Cc1cccc(Br)c1	81.7% (inactive)
Cn1c(=O)[nH]c(=O)c2c1nc(N1CCNCC1)n2Cc1cccc2ccccc12	88.8% (inactive)
COc1ccccc1N(CN1CCCC1=O)C(=O)c1c(F)cccc1Cl	97.5% (inactive)
CCOC(=O)C1CCCN(C(=O)c2cccs2)C1 (stereo not given)	98.3% (inactive)
CCCCn1c(SCc2cccnc2)nc2c1c(=O)n(C)c(=O)n2C	92.8% (inactive)
O=C(CCCNS(=O)(=O)c1ccccc1)NCc1ccco1	99.3% (inactive)
Cc1ccc(-c2[nH]nc3c2C(c2ccoc2)C(C#N)=C(N)O3)cc1C (stereo not given)	86.7% (inactive)
CSc1nsc(SCC(=O)N2CCc3ccccc32)n1	96.8% (inactive)
Cc1ccc(NC(=O)CC2Nc3ccccc3NC2=O)cc1Cl (stereo not given)	27.8% (active)
COC(=O)c1c(C(=O)OC)n(CCCN)c2ccc(C)cc12	89.7% (inactive)
OCCn1c(CSc2nnc(-c3ccco3)n2-c2ccccc2)nc2ccc(Cl)cc21	84.9% (inactive)
Cc1c(O)c(CN2CCCC(C)C2)cc2c3c(c(=O)oc12)CCC3 (stereo not given)	83.1% (inactive)

Structure (SMILES)	viability
Clc1ccccc1-c1nnc2sc(-c3ccccn3)nn12	86.3% (inactive)
CCCn1c(=N)n(CCOc2ccc(OC)cc2)c2ccccc21	69.8% (inactive)
COC(=O)c1c(N)sc(C(=O)N2CCOCC2)c1C	97.7% (inactive)
CC(C(N)=O)N1C(=O)C2C3C=CC(C3)C2C1=O (stereo not given)	106% (inactive)
Cn1c(-c2ccc(F)cc2)cnc1NCc1ccccc1	66.2% (inactive)
O=C(CCCn1c(=O)c2sccc2n(CC(=O)NCc2ccco2)c1=O)NCc1ccco1	100% (inactive)
O=C(Cc1cccs1)NCc1ccc(F)cc1	99.6% (inactive)
CCCOc1ccc(C2C(C(=O)c3ccc(C)o3)=C(O)C(=O)N2Cc2cccnc2)cc1 (stereo not given)	97.8% (inactive)
CCOC(=O)c1c(C)oc2ccc(O)c(CN(C)C)c12	87.3% (inactive)
O=c1ccn(Cc2ccccc2Cl)cc1	88.2% (inactive)
CC12C(=O)N(CCC(=O)O)C(=O)C1C1C=CC2C1 (stereo not given)	89.6% (inactive)
O=S(=O)(NCCc1ccncc1)c1cc(Br)ccc1F	98.2% (inactive)
COc1ccc2c(c1)C(=O)N(c1ccccc1OC)C(=O)C2	92.8% (inactive)
CCn1nnc(NC(=O)c2ccccc2Br)n1	99.9% (inactive)
CN1CCCC(OC(=O)c2ccc3c(c2)OCCO3)C1 (stereo not given)	106% (inactive)
CC(C)c1nnc(NC(=O)CCC(=O)NCc2ccc3c(c2)OCO3)s1	97.7% (inactive)
O=C(O)c1ccc(-n2nc(C(F)(F)F)c3c2-c2ccoc2CC3)cc1	97% (inactive)
Nc1cc(C(=O)O)ccc1Nc1ccccc1	111% (inactive)
CCOc1ccc(OCc2cccc(C(=O)N3CCCC3)c2)cc1	92.9% (inactive)
O=C(O)CCc1ccc(-c2cccs2)n1NC(=O)c1ccco1	96.8% (inactive)
